From ChEMBL document CHEMBL4765265, “4-Substituted picolinohydrazonamides as a new class of potential antitubercular agents” (Eur J Med Chem, 2020)
In brackets after ≈: the same amount, converted by molar mass.

Key:
[1] = system: Mycobacterium tuberculosis; assay: Antimycobacterial activity against patient derived Mycobacterium tuberculosis Spec. 210; assay type: functional
Method in brief: (§1)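 Classical test-tube successive twofold dilution in Youmans' modification of Proskauer and Beck liquid medium with 10% bovine serum. Inoculum from 14-day-old cultures. Compounds dissolved in ethylene glycol (stock 10 mg/mL), tested at […]. Incubation at 37 °C. MIC is the lowest concentration inhibiting growth relative to a compound-free tube. Isoniazid, pyrazinamide and rifampicin served as references.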

[2] = system: Mycobacterium tuberculosis; assay: Antimycobacterial activity against Mycobacterium tuberculosis H37Rv; assay type: functional; method in brief: as §1
[3] = system: Bacillus subtilis; assay: Antibacterial activity against Bacillus subtilis ATCC 6633 assessed as reduction in bacterial growth incubated for 24 hrs by broth microdilution assay; assay type: functional
Method in brief: (§2)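 Twofold serial broth microdilution in Mueller-Hinton broth, supplemented with 5% lysed sheep blood for fastidious species. […]. Inoculum was set to 0.5 McFarland in 0.85% NaCl, giving a final 1.5 × 10⁶ CFU/mL. Plates were incubated 24 h at 35 °C. MIC was read visually as the lowest concentration with complete growth inhibition. Controls: 10% DMSO (final), growth and sterility. Triplicate.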

[4] = system: Staphylococcus aureus; assay: Antibacterial activity against Staphylococcus aureus ATCC 6538 assessed as reduction in bacterial growth incubated for 24 hrs by broth microdilution assay; assay type: functional; method in brief: as §2
[5] = system: Streptococcus pyogenes; assay: Antibacterial activity against Streptococcus pyogenes ATCC 19615 assessed as reduction in bacterial growth incubated for 24 hrs by broth microdilution assay; assay type: functional; method in brief: as §2
[6] = system: Proteus mirabilis; assay: Antibacterial activity against Proteus mirabilis ATCC […] assessed as reduction in bacterial growth incubated for 24 hrs by broth microdilution assay; assay type: functional; method in brief: as §2
[7] = system: B16-F10; assay: Cytotoxicity against mouse B16-F10 cells assessed as reduction in cell viability incubated for 72 hrs by MTT assay; assay type: cell-based; details: B16-F10, 72 h
[8] = system: Streptococcus pneumoniae; assay: Antibacterial activity against Streptococcus pneumoniae ATCC 49619 assessed as reduction in bacterial growth incubated for 24 hrs by broth microdilution assay; assay type: functional; method in brief: as §2
[9] = system: Pseudomonas aeruginosa; assay: Antibacterial activity against Pseudomonas aeruginosa ATCC 9027 assessed as reduction in bacterial growth incubated for 24 hrs by broth microdilution assay; assay type: functional; method in brief: as §2
[10] = system: Candida parapsilosis; assay: Antifungal activity against Candida parapsilosis ATCC 22019 assessed as reduction in fungal growth incubated for 48 hrs by broth microdilution assay; assay type: functional; details: Lodderomyces parapsilosis
Method in brief: (§3)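 Yeasts were tested by twofold broth microdilution in Mueller-Hinton broth with 2% glucose at final concentrations of 0.98–1000 µg/mL. Inoculum was prepared from 0.5 McFarland suspensions in 0.85% NaCl, giving a final 5 × 10⁴ CFU/mL. Incubation was 48 h at 30 °C. MIC was the lowest concentration visually showing complete growth inhibition. Controls: 10% DMSO (final), growth and sterility. Triplicate.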

[11] = system: Candida albicans; assay: Antifungal activity against Candida albicans ATCC […] assessed as reduction in fungal growth incubated for 48 hrs by broth microdilution assay; assay type: functional; method in brief: as §3
[12] = system: NHDF; assay: Cytotoxicity against human NHDF cells assessed as reduction in cell viability incubated for 72 hrs by MTT assay; assay type: cell-based
[13] = system: Escherichia coli; assay: Antibacterial activity against Escherichia coli ATCC 25922 assessed as reduction in bacterial growth incubated for 24 hrs by broth microdilution assay; assay type: functional; method in brief: as §2
[14] = system: Staphylococcus aureus; assay: Antibacterial activity against Staphylococcus aureus ATCC 25923 assessed as reduction in bacterial growth incubated for 24 hrs by broth microdilution assay; assay type: functional; method in brief: as §2
[15] = system: Staphylococcus epidermidis; assay: Antibacterial activity against Staphylococcus epidermidis ATCC 12228 assessed as reduction in bacterial growth incubated for 24 hrs by broth microdilution assay; assay type: functional; method in brief: as §2
[16] = system: Micrococcus luteus; assay: Antibacterial activity against Micrococcus luteus ATCC 10240 assessed as reduction in bacterial growth incubated for 24 hrs by broth microdilution assay; assay type: functional; method in brief: as §2
[17] = system: Candida albicans; assay: Antifungal activity against Candida albicans ATCC 2091 assessed as reduction in fungal growth incubated for 48 hrs by broth microdilution assay; assay type: functional; method in brief: as §3
[18] = system: Bacillus cereus; assay: Antibacterial activity against Bacillus cereus ATCC 10876 assessed as reduction in bacterial growth incubated for 24 hrs by broth microdilution assay; assay type: functional; method in brief: as §2
[19] = system: Streptococcus mutans; assay: Antibacterial activity against Streptococcus mutans ATCC 25175 assessed as reduction in bacterial growth incubated for 24 hrs by broth microdilution assay; assay type: functional; method in brief: as §2
[20] = system: Klebsiella pneumoniae; assay: Antibacterial activity against Klebsiella pneumoniae ATCC 13883 assessed as reduction in bacterial growth incubated for 24 hrs by broth microdilution assay; assay type: functional; method in brief: as §2
[21] = system: Staphylococcus aureus; assay: Antibacterial activity against Staphylococcus aureus ATCC 43300 assessed as reduction in bacterial growth incubated for 24 hrs by broth microdilution assay; assay type: functional; method in brief: as §2

N/C(=N\NC(=S)N1CCCCC1)c1cc(Sc2ccccc2)ccn1
MIC [1]: 12.5 µg/mL (≈ 33.6 µM) | MIC [2]: 12.5 µg/mL (≈ 33.6 µM)

N/C(=N\NC(=S)N1CCCC1)c1cc(N2CCCC2)ccn1
MIC [1]: 6.25 µg/mL (≈ 19.6 µM) | MIC [2]: 6.25 µg/mL (≈ 19.6 µM)

N/C(=N\NC(=S)N1CCN(c2ccccc2)CC1)c1cc(Sc2ccccc2)ccn1
MIC [1]: 25 µg/mL (≈ 55.7 µM) | MIC [2]: 25 µg/mL (≈ 55.7 µM)

N/C(=N\NC(=S)N1CCCCC1)c1cc(N2CCCC2)ccn1
MIC [1]: 6.25 µg/mL (≈ 18.8 µM) | MIC [2]: 6.25 µg/mL (≈ 18.8 µM)

N/C(=N\NC(=S)N1CCCCC1)c1cc(Oc2ccccc2)ccn1
MIC [1]: 12.5 µg/mL (≈ 35.2 µM) | MIC [2]: 12.5 µg/mL (≈ 35.2 µM)

N/C(=N\NC(=S)N1CCN(c2ccccc2)CC1)c1cc(Oc2ccccc2)ccn1
MIC [1]: 25 µg/mL (≈ 57.8 µM) | MIC [2]: 25 µg/mL (≈ 57.8 µM)

N/C(=N\NC(=S)N1CCN(c2ccccc2)CC1)c1cc(N2CCN(c3ccccc3)CC2)ccn1
MIC [1]: 25 µg/mL (≈ 49.9 µM) | MIC [2]: 25 µg/mL (≈ 49.9 µM)

N/C(=N\NC(=S)N1CCCCC1)c1cc(N2CCOCC2)ccn1
MIC [1]: 6.25 µg/mL (≈ 17.9 µM) | MIC [2]: 6.25 µg/mL (≈ 17.9 µM)

N/C(=N\NC(=S)N1CCOCC1)c1cc(N2CCOCC2)ccn1
MIC [3]: 31.3 µg/mL (≈ 89.3 µM) | MIC [4]: 15.6 µg/mL (≈ 44.5 µM) | MIC [5]: 1000 µg/mL (≈ 2850 µM) | MIC [1]: 3.1 µg/mL (≈ 8.85 µM) | MIC [6]: > 1000 µg/mL | IC50 [7]: 17.8 µg/mL (≈ 50.9 µM) | MIC [8]: > 1000 µg/mL | MIC [9]: > 1000 µg/mL | MIC [10]: 31.3 µg/mL (≈ 89.3 µM) | MIC [11]: 31.3 µg/mL (≈ 89.3 µM) | IC50 [12]: Not Active | MIC [13]: > 1000 µg/mL | MIC [2]: 3.1 µg/mL (≈ 8.85 µM) | MIC [14]: 15.6 µg/mL (≈ 44.5 µM) | MIC [15]: 15.6 µg/mL (≈ 44.5 µM) | MIC [16]: 7.8 µg/mL (≈ 22.3 µM) | MIC [17]: 31.3 µg/mL (≈ 89.3 µM) | MIC [18]: 31.3 µg/mL (≈ 89.3 µM) | MIC [19]: 1000 µg/mL (≈ 2850 µM) | MIC [20]: 31.3 µg/mL (≈ 89.3 µM) | MIC [21]: 15.6 µg/mL (≈ 44.5 µM)

N/C(=N\NC(=S)N1CCCC1)c1cc(Sc2ccccc2)ccn1
MIC [1]: 6.25 µg/mL (≈ 17.5 µM) | MIC [2]: 6.25 µg/mL (≈ 17.5 µM)

N/C(=N\NC(=S)N1CCCCC1)c1cc(N2CCN(c3ccccc3)CC2)ccn1
MIC [1]: 25 µg/mL (≈ 59 µM) | MIC [2]: 25 µg/mL (≈ 59 µM)

N/C(=N\NC(=S)N1CCCC1)c1cc(N2CCOCC2)ccn1
MIC [1]: 6.25 µg/mL (≈ 18.7 µM) | MIC [2]: 6.25 µg/mL (≈ 18.7 µM)

N/C(=N\NC(=S)N1CCOCC1)c1cc(N2CCN(c3ccccc3)CC2)ccn1
MIC [1]: 6.25 µg/mL (≈ 14.7 µM) | MIC [2]: 6.25 µg/mL (≈ 14.7 µM)

N/C(=N\NC(=S)N1CCCC1)c1cc(N2CCN(c3ccccc3)CC2)ccn1
MIC [1]: 12.5 µg/mL (≈ 30.5 µM) | MIC [2]: 12.5 µg/mL (≈ 30.5 µM)

N/C(=N\NC(=S)N1CCN(c2ccccc2)CC1)c1cc(N2CCOCC2)ccn1
MIC [1]: 6.25 µg/mL (≈ 14.7 µM) | MIC [2]: 6.25 µg/mL (≈ 14.7 µM)

N/C(=N\NC(=S)N1CCN(c2ccccc2)CC1)c1cc(N2CCCC2)ccn1
MIC [1]: 6.25 µg/mL (≈ 15.3 µM) | MIC [2]: 6.25 µg/mL (≈ 15.3 µM)

O=C(O)c1cn(C2CC2)c2cc(N3CCNCC3)c(F)cc2c1=O [CIPROFLOXACIN]
MIC [3]: 0.03 µg/mL (≈ 0.0905 µM) | MIC [4]: 0.24 µg/mL (≈ 0.724 µM) | MIC [6]: 0.03 µg/mL (≈ 0.0905 µM) | MIC [14]: 0.49 µg/mL (≈ 1.48 µM) | MIC [15]: 0.49 µg/mL (≈ 1.48 µM) | MIC [16]: 0.98 µg/mL (≈ 2.96 µM) | MIC [18]: 0.12 µg/mL (≈ 0.362 µM) | MIC [20]: 0.12 µg/mL (≈ 0.362 µM) | MIC [21]: 0.24 µg/mL (≈ 0.724 µM)

OC(Cn1cncn1)(Cn1cncn1)c1ccc(F)cc1F [FLUCONAZOLE]
MIC [10]: 1.95 µg/mL (≈ 6.37 µM)

NNC(=O)c1ccncc1 [ISONIAZID]
MIC [1]: 12.5 µg/mL (≈ 91.1 µM) | MIC [2]: 3.1 µg/mL (≈ 22.6 µM)

NC(=O)c1cnccn1 [PYRAZINAMIDE]
MIC [1]: > 400 µg/mL | MIC [2]: 25 µg/mL (≈ 203 µM)

CN[C@H](CC(C)C)C(=O)N[C@H]1C(=O)N[C@@H](CC(N)=O)C(=O)N[C@H]2C(=O)N[C@H]3C(=O)N[C@H](C(=O)N[C@H](C(=O)O)c4cc(O)cc(O)c4-c4cc3ccc4O)[C@H](O)c3ccc(c(Cl)c3)Oc3cc2cc(c3O[C@@H]2O[C@H](CO)[C@@H](O)[C@H](O)[C@H]2O[C@H]2C[C@](C)(N)[C@H](O)[C@H](C)O2)Oc2ccc(cc2Cl)[C@H]1O [VANCOMYCIN]
MIC [3]: 0.24 µg/mL (≈ 0.166 µM) | MIC [4]: 0.49 µg/mL (≈ 0.338 µM) | MIC [5]: 0.24 µg/mL (≈ 0.166 µM) | MIC [8]: 0.24 µg/mL (≈ 0.166 µM) | MIC [14]: 0.98 µg/mL (≈ 0.676 µM) | MIC [15]: 0.98 µg/mL (≈ 0.676 µM) | MIC [16]: 0.12 µg/mL (≈ 0.0828 µM) | MIC [18]: 0.98 µg/mL (≈ 0.676 µM) | MIC [19]: 0.98 µg/mL (≈ 0.676 µM) | MIC [21]: 0.49 µg/mL (≈ 0.338 µM)
